Measurements: publication PMC3660010 (Diabetologia, 2012)
Positions count from the first letter of the chain named. Numbers in names are those of the source. Entries after “also recorded” stand apart in the source; their conditions may differ. Ends that are not written are not given here.

How the values were obtained:
[1] = tested on: INS 832/13 insulinoma cells; assay: Cleaved caspase-3 Western blot, synthetic hIAPP-induced apoptosis; assay type: cell-based, rat; conditions: 20 μmol/l synthetic peptide, 24 h
[2] = tested on: INS 832/13 insulinoma cells; assay: MTT assay, synthetic hIAPP-induced cytotoxicity; assay type: cell-based, rat; conditions: 48 h; for viable cells relative to vehicle control cells (MTT), peptide alone: 20 μmol/l synthetic peptide, INS 832/13, mean ± SEM
Procedure, shortened: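 INS 832/13 cells were exposed to 20 μmol/l synthetic hIAPP plus 4, 40 or 400 nmol/l recombinant NEP or NEPx for 48 h, with vehicle (0.8% DMSO in media), 20 μmol/l rIAPP and 400 nmol/l transferrin controls. MTT added 1:10 from 5 mg/ml stock, 4 h at 37°C, HCl/isopropanol, A570. Viability as % of vehicle; mean ± SEM, n = 3 to 9, one-way ANOVA with Dunnett's test.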

NEPx = NEPx (Homo sapiens, UniProt P08473, E585V); assay: Cleavage of hIAPP by catalytically compromised NEPx, reverse phase HPLC; assay type: biochemical; conditions: 20 μmol/l hIAPP, 400 nmol/l NEPx, 37°C, 1 h
Procedure, shortened: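 Enzyme: recombinant human NEP ectodomain E585V mutant, expressed in CHO-S cells as a His-tagged growth hormone fusion. Purified by nickel affinity, PreScission removal of growth hormone, and MonoQ anion exchange. 20 μmol/l hIAPP incubated with the enzyme in 20 mmol/l MES, pH 6.5, at 37°C. Stopped with TFA to 0.5%. Reverse-phase HPLC on a C4 column.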

hIAPP fibrils = assay: Transmission electron microscopy of hIAPP fibrils; assay type: biochemical, human; conditions: 37°C, 20 h; for hIAPP fibrils by TEM in the presence of protein: hIAPP 25 μmol/l with 0.5 μmol/l protein
NEP [3] = molecular target: T1, NEP (Homo sapiens, UniProt P08473); assay: Fluorogenic assay of NEP activity, inhibition by phosphoramidon; assay type: biochemical
T1 sequence (P08473 52-750 limits assumed): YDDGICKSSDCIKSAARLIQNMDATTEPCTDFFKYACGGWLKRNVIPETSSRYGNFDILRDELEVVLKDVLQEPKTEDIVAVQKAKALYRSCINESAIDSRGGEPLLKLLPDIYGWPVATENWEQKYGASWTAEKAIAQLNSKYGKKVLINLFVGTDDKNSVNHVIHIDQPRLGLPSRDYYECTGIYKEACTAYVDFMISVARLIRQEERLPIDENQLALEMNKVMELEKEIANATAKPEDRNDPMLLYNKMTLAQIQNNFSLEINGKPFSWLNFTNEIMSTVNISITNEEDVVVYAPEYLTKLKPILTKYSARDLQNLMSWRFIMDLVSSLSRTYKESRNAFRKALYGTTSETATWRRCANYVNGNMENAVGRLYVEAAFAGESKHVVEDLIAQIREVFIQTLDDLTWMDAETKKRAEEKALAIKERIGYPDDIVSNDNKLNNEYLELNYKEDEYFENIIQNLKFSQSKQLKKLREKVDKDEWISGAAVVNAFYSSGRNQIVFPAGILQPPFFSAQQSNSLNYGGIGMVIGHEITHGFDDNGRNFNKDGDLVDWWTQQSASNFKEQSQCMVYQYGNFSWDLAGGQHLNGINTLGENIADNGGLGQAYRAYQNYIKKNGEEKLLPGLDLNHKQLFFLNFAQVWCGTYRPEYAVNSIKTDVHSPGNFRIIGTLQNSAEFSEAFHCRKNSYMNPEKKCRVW

NEP^E585V mutant (NEPx) = NEP^E585V mutant (NEPx) (Homo sapiens, UniProt P08473, E585V); assay: Fluorogenic assay of NEPx activity, inhibition by phosphoramidon; assay type: biochemical; conditions: GAAF-4-MNA as substrate
NEP [4] = molecular target: T1, NEP; assay: Cleavage of peptide by neprilysin, reverse phase HPLC and mass spectrometry; assay type: biochemical; conditions: 37°C
Procedure, shortened: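 Purified His-tagged recombinant human NEP (CHO-S-expressed, nickel-affinity and anion-exchange purified), 400 nmol/l, incubated with 20 μmol/l hIAPP (from 2.5 mmol/l DMSO stock) in 20 mmol/l MES, pH 6.5, 37°C for 60 min, with or without phosphoramidon; catalytically compromised E585V mutant run in parallel. Stopped with TFA to 0.5%, reverse-phase HPLC on C4 column; products collected manually for mass spectral identification.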

[5] = tested on: INS 832/13 insulinoma cells; assay: MTT assay, hIAPP overexpression-induced cytotoxicity; assay type: cell-based, rat; conditions: 48 h; for effect on hIAPP overexpression-induced cytotoxicity (MTT), 400 nmol/l protein: adenovirus prepro-hIAPP-GFP MOI 100, 400 nmol/l protein in media
Procedure, shortened: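 INS 832/13 rat insulinoma cells (RPMI 1640, 11.1 mmol/l glucose, 10% FBS, 37°C, 5% CO2) transduced with adenovirus encoding prepro-hIAPP-GFP at MOI 100; GFP and prepro-rIAPP-GFP viruses as controls. Recombinant NEP or NEPx (4, 40, 400 nmol/l) or transferrin (400 nmol/l) added to media. After 48 h, MTT 4 h at 37°C, acidic isopropanol, A570; viability as % of vehicle control.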

NEP [6] = conditions: cited from earlier work
neprilysin (NEP) = assay: 400 nmol/l recombinant NEP in 20 mmol/l MES buffer, pH 6.5; conditions: human, 37°C, up to 60 min
[7] = Fluorogenic assay of NEP activity with GAAF-4-MNA as substrate; assay type: biochemical; conditions: 100 μmol/l GAAF-4-MNA, 20 mmol/l MES pH 6.5, 37°C
[8] = 20 μmol/l synthetic hIAPP, mean ± SEM, n = 3 to 9

In the case of “rIAPP: synthetic rodent islet amyloid polypeptide, non-aggregating control [reference compound]”, the “induction of apoptosis (increase in cleaved caspase-3), peptide alone” value [1] is reported as “but not rIAPP, induced apoptosis” and the “viable cells relative to vehicle control cells (MTT), peptide alone” value ([2]; n = 3 to 9) is reported as “did not cause significant cytotoxicity”.

With `CC[C@H](C)[C@H](NC(=O)[C@H](C)NC(=O)CNC(=O)[C@H](Cc1ccccc1)NC(=O)[C@H](CC(N)=O)NC(=O)[C@H](CC(N)=O)NC(=O)[C@H](CO)NC(=O)[C@H](CO)NC(=O)[C@H](Cc1c[nH]cn1)NC(=O)[C@@H](NC(=O)[C@H](CC(C)C)NC(=O)[C@H](Cc1ccccc1)NC(=O)[C@H](CC(N)=O)NC(=O)[C@H](C)NC(=O)[C@H](CC(C)C)NC(=O)[C@H](CCCNC(=N)N)NC(=O)[C@H](CCC(N)=O)NC(=O)[C@@H](NC(=O)[C@H](C)NC(=O)[C@@H]1CSSC[C@H](NC(=O)[C@@H](N)CCCCN)C(=O)N[C@@H](CC(N)=O)C(=O)N[C@@H]([C@@H](C)O)C(=O)N[C@@H](C)C(=O)N[C@@H]([C@@H](C)O)C(=O)N1)[C@@H](C)O)C(C)C)C(=O)N[C@@H](CC(C)C)C(=O)N[C@@H](CO)C(=O)N[C@@H](CO)C(=O)N[C@H](C(=O)N[C@@H](CC(N)=O)C(=O)N[C@H](C(=O)NCC(=O)N[C@@H](CO)C(=O)N[C@@H](CC(N)=O)C(=O)N[C@H](C(=O)N[C@@H](Cc1ccc(O)cc1)C(N)=O)[C@@H](C)O)C(C)C)[C@@H](C)O` [hIAPP, IAPP (1–37, disulfide bridge 2–7, amide), reference compound] the “induction of apoptosis (increase in cleaved caspase-3), peptide alone” value [1] was “induced apoptosis”, the “cleavage of hIAPP by NEPx” value (NEPx) was “no cleavage” and the “hIAPP fibrils by TEM, untreated hIAPP (CTRL)” value (hIAPP fibrils; hIAPP 25 μmol/l with buffer) was “fibrils were observed”. The “viable cells relative to vehicle control cells (MTT), peptide alone” value ([2]; n = 3 to 9) was 15.6 ± 3.5%.

In the case of `CC(C)C[C@H](NP(=O)(O)O[C@@H]1O[C@@H](C)[C@H](O)[C@@H](O)[C@H]1O)C(=O)N[C@@H](Cc1c[nH]c2ccccc12)C(=O)O` [phosphoramidon], the “activity of NEP in the presence of phosphoramidon” value (NEP [3]; GAAF-4-MNA as substrate) is reported as “undetectable levels”, the inhibition at 50 µM (NEP [3]; read-out: inhibition of NEP activity) is reported as over 99% and the “activity of NEPx in the presence of phosphoramidon” value (NEP^E585V mutant (NEPx)) is reported as “undetectable levels”. For the same molecule, the “effect of NEP inhibitor on hIAPP cleavage by NEP” value (NEP [4]; 20 μmol/l hIAPP, 400 nmol/l NEP, 60 min, HPLC) was “blocked”.

For ILSSTNVGSNTY-NH2, the “further cleavage of the product by NEP” value (NEP [4]; product of hIAPP (20 μmol/l) with 400 nmol/l NEP, initially increased with time, then decreased (HPLC)) was “appeared to be further cleaved”.

With “TF: transferrin used as protein control [reference compound]” the “effect on hIAPP overexpression-induced cytotoxicity (MTT), 400 nmol/l protein” value [5] was “had no effect”, the “hIAPP fibrils by TEM in the presence of protein” value (shortened to “hIAPP fibrils … of protein”) (hIAPP fibrils) was “fibrils were observed” and the “viable cells (MTT) with hIAPP in the presence of 400 nmol/l protein” value (from here on “viable cells (MTT) … of 400 nmol/l protein”) [2, 8] was “did not protect”.

For “IAPP (1–37, disulfide bridge 2–7, amide)”, the not cleaved (NEP [6]) is listed as “concluded that NEP did not cleave hIAPP” and the cleaved bond (neprilysin (NEP)) is listed as “Arg11-Leu12, major; also recorded: Leu12-Ala13, major”.

B1: NEPx: catalytically compromised NEP^E585V mutant ectodomain, about 80% pure (protein, UniProt P08473 52-750, looked up, variant E585V)
extracellular domain: YDDGICKSSDCIKSAARLIQNMDATTEPCTDFFKYACGGWLKRNVIPETSSRYGNFDILRDELEVVLKDVLQEPKTEDIVAVQKAKALYRSCINESAIDSRGGEPLLKLLPDIYGWPVATENWEQKYGASWTAEKAIAQLNSKYGKKVLINLFVGTDDKNSVNHVIHIDQPRLGLPSRDYYECTGIYKEACTAYVDFMISVARLIRQEERLPIDENQLALEMNKVMELEKEIANATAKPEDRNDPMLLYNKMTLAQIQNNFSLEINGKPFSWLNFTNEIMSTVNISITNEEDVVVYAPEYLTKLKPILTKYSARDLQNLMSWRFIMDLVSSLSRTYKESRNAFRKALYGTTSETATWRRCANYVNGNMENAVGRLYVEAAFAGESKHVVEDLIAQIREVFIQTLDDLTWMDAETKKRAEEKALAIKERIGYPDDIVSNDNKLNNEYLELNYKEDEYFENIIQNLKFSQSKQLKKLREKVDKDEWISGAAVVNAFYSSGRNQIVFPAGILQPPFFSAQQSNSLNYGGIGMVIGHVITHGFDDNGRNFNKDGDLVDWWTQQSASNFKEQSQCMVYQYGNFSWDLAGGQHLNGINTLGENIADNGGLGQAYRAYQNYIKKNGEEKLLPGLDLNHKQLFFLNFAQVWCGTYRPEYAVNSIKTDVHSPGNFRIIGTLQNSAEFSEAFHCRKNSYMNPEKKCRVW
modifications: extracellular domain
With B1 the “NEP activity abolished by the E585V mutation” value [7] was “greater than 98%”, the “activity relative to wild-type NEP activity” value ([7]; fluorescence ex 340/em 425 nm) was ~ 1.7% and the “effect on hIAPP overexpression-induced cytotoxicity (MTT), NEPx” value ([5]; adenovirus prepro-hIAPP-GFP MOI 100, 4, 40 or 400 nmol/l NEPx) was “had no effect”. The “hIAPP fibrils … of protein” value (hIAPP fibrils) was “fibrils were observed” and the “viable cells (MTT) … of 400 nmol/l protein” value [2, 8] was 58.4 ± 9.3%.

B2: NEP: recombinant ectodomain of human neprilysin expressed in CHO-S cells (protein, UniProt P08473 52-750, looked up)
extracellular domain: B1 extracellular domain with V534E
modifications: extracellular domain
With B2 the “effect on hIAPP overexpression-induced cytotoxicity (MTT), 400 nmol/l protein” value [5] was “reduced this hIAPP induced cytotoxicity”, the “effect on hIAPP overexpression-induced cytotoxicity (MTT), lower concentrations of NEP” value ([5]; adenovirus prepro-hIAPP-GFP MOI 100, 4 or 40 nmol/l) was “had no effect” and the “hIAPP fibrils … of protein” value (hIAPP fibrils) was “fibrils were not seen”. For the same molecule, the “viable cells (MTT) with hIAPP in the presence of 4 nmol/l protein” value ([2]; 20 μmol/l synthetic hIAPP, 4 nmol/l protein, not statistically significant) was 39.4 ± 15.3%, the “viable cells (MTT) with hIAPP in the presence of 40 nmol/l protein” value ([2]; 20 μmol/l synthetic hIAPP, 40 nmol/l protein, mean ± SEM, n = 3 to 9) was 92.9 ± 9.5% and the “viable cells (MTT) … of 400 nmol/l protein” value [2, 8] was 84.5 ± 7.3%.
